HUVEC inhibit: inhibitors of HUVEC proliferation, primary screen, cell-based, 384-well. CellTiter-Glo luminescence, 72 h; stronger effect = lower value. viability, % at 10 µM (by protocol). 86,000 compounds, 1.1% hits. AID 648, 2007;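 active means viability at or below 30%; inactive means viability above 30%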;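 further: 100% = median luminescence of DMSO-only cell control wells on each plate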
HCT116 bCat-KO: primary screen for growth suppressors in beta-catenin knockout HCT116 cells (colon tumor, human); HCT116 beta-catenin knockout viability, CellTiter-Glo, 60 h; stronger effect = lower value; viability, % at 10 µM; 140,000 compounds, 1.5% hits; AID 818, 2007;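 active means viability at or under a set limit, the compound median less 4 SD, cut at about 6% in these data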;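 further: 0% = Hyamine 1622 control at 20 µM and 100% = untreated cell control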
Fibroblast inh: antiproliferative effect on LL 47 fibroblasts – human, LL 47 cells, CellTiter-Glo luminescence, primary screen; LL 47 human lung fibroblast viability, ATP luminescence; stronger effect = lower value; viability, % at 10 µM; 85,000 compounds, 1.1% hits; AID 719, 2007;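 active means viability at or below 50% in the single dose screen; inactive means viability above 50%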;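 further: compound exposure lasted 72 h before the ATP readout; 100% = median luminescence of untreated cell-only wells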
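Signal: luminescent ATP detection, CellTiter-Glo; assay system: LL 47 human lung fibroblasts; input: 1,150 cells/well; incubation: overnight cell rest, 72 h compound treatment at 37 °C; measure: % viability versus median cells-only luminescence; medium: IMEM growth medium with 15% fetal bovine serum; dosing: compound addition at 0.1% DMSO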
HCT116 PTEN-null: growth suppression of PTEN-null HCT116, primary screen, cell-based, CellTiter-Glo | 140,000 compounds, 1.2% hits | AID 827, 2007 | viability, % at 10 µM | HCT116 PTEN-null viability, 60 h; stronger effect = lower value;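 active means viability at or below a set limit, 4 SD under the median of all tested compounds, cut at about 3.7% in these data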;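 further: PTEN knockout HCT116 line with beta catenin targeted HCT116 as companion control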
H69AR inhibit: proliferation blockers of H69AR lung cancer cells, primary screen, cell-based, human, 86K library; H69AR lung tumor viability, ATP luminescence, 72 h; stronger effect = lower value; viability, % at 10 µM; 85,000 compounds, 6% hits; AID 598, 2007;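 active means viability at or below 40%; inactive means viability above 40%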;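 further: multidrug resistant small cell line overexpressing MRP-1 efflux transporter; 100% = mean luminescence of untreated control wells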
An asterisk follows results filed as active; · = no result shown. Shown is part of a subset that was picked to be rich in hits.

SMILES | HUVEC inhibit | HCT116 bCat-KO | Fibroblast inh | HCT116 PTEN-null | H69AR inhibit
CC(=O)c1ccc(N2CCN(C(=O)CCCc3nc4ccccc4s3)CC2)cc1 | · | 67 | · | 82 | ·
CCc1nnc(NC(=O)c2ccc3c(c2)C(=O)N(C(C)(C)C)C3=O)s1 | 87 | 99 | 101 | 97 | 39*
COc1cc(C(=O)NCC(=O)N/N=C(/C)c2cccs2)cc(OC)c1OC | · | 96 | · | 89 | ·
CCOC(=O)c1ccc(NC(=S)NC(=O)COc2ccccc2)cc1 | · | 94 | · | 95 | ·
C/C=C/C=N/NC(=O)CN(c1ccc(Br)cc1)S(=O)(=O)c1ccccc1 | · | 85 | · | 85 | ·
S=C(NCc1ccco1)Nc1ccc(Cl)cc1 | · | 70 | · | 81 | ·
O=C1c2sc3nc4ccccc4n3c2C(=O)N1c1ccccc1Cl | 72 | 96 | 71 | 94 | 2.9*
CCOc1ccc(NS(=O)(=O)c2cc(OCC(N)=O)c(C)cc2Cl)cc1 | · | 84 | · | 91 | ·
COc1ccc(-c2nnc3n2N=C(c2ccccc2)CS3)cc1OC | 32 | · | 15* | · | 54
COc1ccc(C(=O)c2ccc(CC#N)s2)cc1 | · | 49 | · | 47 | ·
Cc1ccc(-c2nnc(SCC(=O)Nc3ccc(S(=O)(=O)N4CCCCCC4)cc3)o2)cc1 | 37 | 89 | 81 | 85 | 8.8*
CCc1cc(-c2n[nH]c(C)c2-c2nc3ccccc3n2C)c(O)c(CN2CCN(C)CC2)c1O | 79 | 82 | · | 76 | 16*
COc1ccc(C2C(C#N)=C(N)N(Nc3ccccc3)C3=C2C(=O)CC(C)(C)C3)cc1C (centres undefined) | · | 66 | · | 59 | ·
COC(=O)c1c(-c2ccc(Br)cc2)noc1N | 89 | 49 | 80 | 38 | 29*
Cc1nn(Cc2ccc(F)cc2)c(C)c1NC(=O)c1cc(-c2ccc3c(c2)OCO3)on1 | 68 | 82 | 98 | 99 | 86
Cc1ccc(Nc2ccc(S(=O)(=O)N3CCOCC3)cc2[N+](=O)[O-])c(C)c1 | · | 90 | · | 83 | ·
CCC(=O)Nc1cccc(C(=O)/C=C/c2ccccc2)c1 | · | 1.6* | · | 1.4* | ·
CCOC(=O)N1CCC(c2cc(=O)n3[nH]c(C)c(-c4ccc(F)cc4)c3n2)CC1 | 6.4* | 25 | 84 | 46 | 96
c1ccc2c(c1)[nH]c1c(N3CCC4(CC3)OCCO4)ncnc12 | 77 | 52 | 89 | 53 | 39*
CCOC(=O)c1ccc(NC2=CC(=O)C(=O)c3ccccc32)cc1 | 5.4* | 1.4* | 3.9* | 8 | 95
O=c1c2ccccc2nc2c3ccccc3c(NCCN3CCOCC3)nn12 | 36 | 1.9* | 33* | 2.5* | 19*
COc1ccc(-c2[nH]ncc2-c2cnn(-c3ccccc3)c2)c(O)c1 | · | 74 | · | 75 | ·
CCc1c(C)nc(Nc2nc(C)c3cc(OC)ccc3n2)[nH]c1=O | 84 | 48 | 89 | 53 | 28*
Cc1ccc(NS(=O)(=O)c2ccc3c(c2)c(=O)n(C)c(=O)n3C)cc1F | 60 | 50 | 83 | 62 | 85
O=C(Nc1cc(Sc2nc3ccccc3s2)cc([N+](=O)[O-])c1)c1cccc(F)c1F | · | 55 | · | 35 | ·
SMILES | HUVEC inhibit | HCT116 bCat-KO | Fibroblast inh | HCT116 PTEN-null | H69AR inhibit
COc1ccc(S(=O)(=O)N2N=C(C)Oc3ccccc3C2=O)cc1 | 58 | 18 | 47* | 18 | 16*
CCc1cc2c(=O)c(-c3ccc4c(c3)OCCO4)coc2cc1OC(=O)c1ccco1 | 72 | 84 | 91 | 74 | 15*
CCOc1ccc(NC(=O)CN2CCN(C3c4ccccc4-c4ccccc43)CC2)cc1 | 78 | 72 | 89 | 95 | 32*
Clc1ccc(-c2csc3ncnc(NCCN4CCOCC4)c23)cc1 | 88 | 50 | 89 | 62 | 56
C=C(C)CNC(=S)Nc1sc2c(c1C(=O)OCC)CC(C)(C)OC2 | · | 86 | · | 95 | ·
COc1cccc(C(=O)c2sc(NC(C)C)nc2N)c1 | 52 | 4.9* | 43* | 4 | 46
CSc1nc(N2CCN(CCO)CC2)c2sc3nc(-c4ccco4)c4c(c3c2n1)CCC4 | 77 | · | 98 | · | 0.8*
Cc1sc2nc(SCC(=O)NCc3ccco3)n(Cc3ccccc3)c(=O)c2c1C | 30* | 63 | 90 | 64 | 3.1*

Assay outcomes as filed in PubChem.
